Laboratory results taken from ChEMBL document CHEMBL1770105, “Discovery and evaluation of pyrazolo[1,5-a]pyrimidines as neuropeptide Y1 receptor antagonists” (Bioorg Med Chem Lett, 2011).
pIC50, pKi: −log10 of the molar value. One block for each compound: values may come before it. Active and inactive are the calls of the source. The calls are words filed in the database; no cut-off is given here.

Assays:
Rattus norvegicus [1] = assay: Antihypertensive activity in Sprague-Dawley rat assessed as inhibition of NPY-induced increase in arterial pressure at 3 mg/kg, iv; assay type: functional; details: Artery
In short: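 Overnight-fasted SD rats anesthetized with inactin (100 mg/kg ip), tracheal and femoral arterial/venous cannulae, on a heated pad. Arterial pressure and heart rate recorded every 5 s. NPY given as iv bolus every 15 min. After the third NPY bolus, compound given iv at 3 mg/kg in saline (1 mL/kg), followed by three further NPY injections.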

[2] = Fraction unbound in Sprague-Dawley rat plasma at 1 mg/kg, iv and 3 mg/kg, po; assay type: ADME, organism-based
[3] = target: T1, Neuropeptide Y receptor type 1 (Homo sapiens, UniProt P25929); assay: Antagonist activity at NPY Y1 receptor in human SK-N-MC cells assessed as inhibition of NPY-induced calcium mobilization by FLIPR assay; assay type: functional, cell-based
T1 sequence (P25929 whole entry): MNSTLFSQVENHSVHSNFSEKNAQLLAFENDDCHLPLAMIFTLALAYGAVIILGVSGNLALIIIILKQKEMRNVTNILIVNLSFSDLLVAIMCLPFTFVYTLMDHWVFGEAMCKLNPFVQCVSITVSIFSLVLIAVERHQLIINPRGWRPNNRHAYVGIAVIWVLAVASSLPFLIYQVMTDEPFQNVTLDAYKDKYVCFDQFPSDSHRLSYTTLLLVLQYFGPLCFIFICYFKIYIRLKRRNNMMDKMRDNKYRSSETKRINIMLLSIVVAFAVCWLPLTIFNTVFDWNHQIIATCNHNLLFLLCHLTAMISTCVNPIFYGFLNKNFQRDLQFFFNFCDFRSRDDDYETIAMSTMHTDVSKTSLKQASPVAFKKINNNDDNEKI
In short: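 SK-N-MC neuroblastoma cells plated at 25,000/well 4 days ahead, loaded with Fluo-3 for 1 h in 5% CO2, washed and resuspended in assay buffer (5 mM KCl, 115 mM NaCl, 0.96 mM NaH2PO4, 1 mM MgSO4, 2 mM CaCl2, 5 mM D-glucose) containing test compound.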

[4] = Plasma clearance in Sprague-Dawley rat at 1 mg/kg, iv and 3 mg/kg, po; assay type: ADME, organism-based
In short: (§1)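 Overnight-fasted, jugular-vein-cannulated SD rats (water ad libitum) dosed by oral gavage (3 mg/kg in 0.5% methyl cellulose, 2 mL/kg, n = 2) or iv via the jugular vein (1.0 mg/kg in 50% PEG, 1 mL/kg, n = 2).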

[5] = target: T1, Neuropeptide Y receptor type 1; assay: Displacement of [125I]-PYY from human recombinant NPY Y1 receptor overexpressed in membrane of Sf9 cells
In short: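 Human Y1 receptor: 125I-PYY displacement on Sf9 membranes overexpressing recombinant hY1R. Ki values are single determinations run in triplicate.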

Rattus norvegicus [6] = assay: Unbound plasma clearance in Sprague-Dawley rat 1 mg/kg, iv and 3 mg/kg, po; assay type: ADME, organism-based; details: in vivo
[7] = Ratio of fraction unbound drug level in brain to plasma in Mdr1a/1b knockout mouse to FVB mouse at 5 mg.kg, sc after 0.5 hrs; assay type: ADME, organism-based
In short: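 Brain and plasma levels measured in Mdr1a/1b knockout and wild-type FVB mice 0.5 h after a 5 mg/kg sc dose. Brain/plasma ratios calculated from unbound fractions, measured by equilibrium dialysis of brain homogenate and plasma. Result expressed as knockout B/P over FVB B/P.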

[8] = Selectivity ratio of NPY Y1 receptor over CRHR
[9] = target: T2, Corticotropin-releasing factor receptor 1 (Homo sapiens, UniProt P34998); assay: Binding affinity to CRHR
T2 sequence (P34998 whole entry): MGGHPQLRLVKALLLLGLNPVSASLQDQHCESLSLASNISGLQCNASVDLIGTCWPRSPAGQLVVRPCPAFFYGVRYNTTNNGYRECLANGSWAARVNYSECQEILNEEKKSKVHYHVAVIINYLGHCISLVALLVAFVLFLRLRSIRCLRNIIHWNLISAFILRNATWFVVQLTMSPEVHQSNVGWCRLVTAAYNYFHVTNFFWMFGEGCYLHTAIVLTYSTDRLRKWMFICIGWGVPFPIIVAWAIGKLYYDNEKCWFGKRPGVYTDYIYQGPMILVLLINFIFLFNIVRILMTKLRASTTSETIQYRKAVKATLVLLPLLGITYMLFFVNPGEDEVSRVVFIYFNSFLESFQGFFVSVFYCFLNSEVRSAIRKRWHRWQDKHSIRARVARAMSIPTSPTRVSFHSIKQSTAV

Rattus norvegicus [10] = assay: Antiobesity activity in overnight fasted Sprague-Dawley rat assessed as decrease in food intake at 40 mg/kg, po followed by food re-feeding after 4 hrs post compound dose measured up to 2 to 4 hrs post re-feeding; assay type: functional, organism-based; parameters: dose 40 mg/kg
In short: (§2)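 SD rats housed singly with powdered chow and water, fasted overnight, then dosed po at 40 mg/kg or vehicle (0.5% methyl cellulose in water). Pre-weighed food returned 2 or 4 h post-dose. Intake recorded 2 and 4 h after food was restored, relative to vehicle controls.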

[11] = target: T3, Corticotropin-releasing factor receptor 1 (Homo sapiens) (UniProt P34998); assay: Binding affinity to CRHR at 10 uM
T3 sequence (whole entry): T2 sequence (P34998 whole entry)

[12] = target: T4, Neuropeptide Y receptor type 2 (Homo sapiens, UniProt P49146); assay: Binding affinity to human NPY Y2 receptor
T4 sequence (P49146 whole entry): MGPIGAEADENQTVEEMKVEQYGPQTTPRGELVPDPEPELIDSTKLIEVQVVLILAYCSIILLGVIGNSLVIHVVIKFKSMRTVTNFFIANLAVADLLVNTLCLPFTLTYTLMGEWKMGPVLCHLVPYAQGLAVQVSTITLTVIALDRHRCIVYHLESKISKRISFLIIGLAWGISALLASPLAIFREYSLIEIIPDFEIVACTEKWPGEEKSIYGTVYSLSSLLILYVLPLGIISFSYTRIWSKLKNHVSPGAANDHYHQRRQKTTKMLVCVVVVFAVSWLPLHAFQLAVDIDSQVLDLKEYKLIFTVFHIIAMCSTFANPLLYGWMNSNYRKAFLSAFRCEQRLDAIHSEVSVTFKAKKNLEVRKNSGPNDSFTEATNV

Rattus norvegicus [13] = assay: Neurotoxicity in Sprague-Dawley rat assessed as change in locomotor activity at 40 mg/kg, po; assay type: toxicity, organism-based; parameters: dose 40 mg/kg, route oral; details: in vivo
[14] = Ratio of fraction unbound drug level in brain to plasma in FVB mouse; assay type: ADME, cell-free
In short: (§3)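 Brain-to-plasma ratios calculated from unbound fractions. Unbound fraction in brain homogenate and whole plasma of rats or mice measured by equilibrium dialysis.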

[15] = Half life in Sprague-Dawley rat at 1 mg/kg, iv and 3 mg/kg, po; assay type: ADME, organism-based; details: in vivo; in short: as §1
[16] = target: T5, Neuropeptide Y receptor type 1 (Rattus norvegicus, UniProt P21555); assay: Displacement of [125I]PYY from rat recombinant NPY Y1 receptor overexpressed in membrane of Sf9 cells
T5 sequence (P21555 whole entry): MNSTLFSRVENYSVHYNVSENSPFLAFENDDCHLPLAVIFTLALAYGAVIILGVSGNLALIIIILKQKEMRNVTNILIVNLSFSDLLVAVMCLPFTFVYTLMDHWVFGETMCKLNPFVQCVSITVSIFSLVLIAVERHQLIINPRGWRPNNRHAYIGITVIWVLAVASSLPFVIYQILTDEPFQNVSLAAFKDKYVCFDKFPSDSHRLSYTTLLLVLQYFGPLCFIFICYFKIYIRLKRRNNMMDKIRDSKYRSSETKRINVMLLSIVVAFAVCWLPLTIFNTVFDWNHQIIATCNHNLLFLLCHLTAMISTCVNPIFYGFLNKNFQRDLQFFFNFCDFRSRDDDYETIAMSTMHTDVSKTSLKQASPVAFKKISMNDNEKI

[17] = Oral bioavailability in Sprague-Dawley rat at 3 mg/kg; assay type: ADME, organism-based; details: in vivo; in short: as §1
Rattus norvegicus [18] = assay: Antiobesity activity in Sprague-Dawley rat assessed as reduction of NPY-induced food intake at 120 ug, icv after 4 hrs; assay type: functional, organism-based
In short: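 SD rats with icv cannulae, fed powdered chow ad libitum. Between 10 and 11 am in the light cycle, compound or propylene glycol vehicle co-infused icv with NPY in sterile water over 1 min. Food intake measured over the next 4 h. Crossover design, two treatments 2 days apart.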

Rattus norvegicus [19] = assay: Neurotoxicity in Wistar rat assessed as change in locomotor activity at 40 mg/kg, po; assay type: toxicity, organism-based; parameters: dose 40 mg/kg, route oral; details: in vivo
Rattus norvegicus [20] = assay: Antiobesity activity in Wistar rat assessed as decrease in nocturnal food intake at 40 mg/kg, po measured every 10 mins for 18 hrs post-dose; assay type: functional, organism-based; parameters: dose 40 mg/kg
In short: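 Wistar rats acclimated to a continuous food-intake monitoring system. Dosed po at 40 mg/kg or vehicle 30 min before the dark cycle. Intake logged every 10 min for 18 h post-dose. Compared with time-matched vehicle by two-tailed unpaired t-test.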

[21] = Ratio of fraction unbound drug level in brain to plasma in Sprague-Dawley rat; assay type: ADME, cell-free; in short: as §3
Plasma = assay: Unbound plasma concentration in Sprague-Dawley rat at 40 mg/kg, po after 2 hrs; assay type: ADME, organism-based; parameters: dose 40 mg/kg, route oral; details: in vivo
Rattus norvegicus [22] = assay: Antiobesity activity in overnight fasted Sprague-Dawley rat assessed as decrease in food intake at 40 mg/kg, po followed by food re-feeding after 2 hrs post compound dose measured up to 4 hrs post re-feeding relative to control; assay type: functional; parameters: scale not given: the % may be the effect or the level left; in short: as §2
[23] = Drug level in Sprague-Dawley rat brain interstitial fluid at 40 mg/kg, po after 2 hrs; assay type: ADME, organism-based; parameters: dose 40 mg/kg, route oral; details: read-out: Drug uptake
In short: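 Rats dosed 40 mg/kg po. Interstitial fluid collected at 2 h from the paraventricular nucleus with microdialysis probes.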

[24] = target: T6, Neuropeptide Y receptor type 5 (Homo sapiens, UniProt Q15761); assay: Binding affinity to human NPY Y5 receptor
T6 sequence (Q15761 whole entry): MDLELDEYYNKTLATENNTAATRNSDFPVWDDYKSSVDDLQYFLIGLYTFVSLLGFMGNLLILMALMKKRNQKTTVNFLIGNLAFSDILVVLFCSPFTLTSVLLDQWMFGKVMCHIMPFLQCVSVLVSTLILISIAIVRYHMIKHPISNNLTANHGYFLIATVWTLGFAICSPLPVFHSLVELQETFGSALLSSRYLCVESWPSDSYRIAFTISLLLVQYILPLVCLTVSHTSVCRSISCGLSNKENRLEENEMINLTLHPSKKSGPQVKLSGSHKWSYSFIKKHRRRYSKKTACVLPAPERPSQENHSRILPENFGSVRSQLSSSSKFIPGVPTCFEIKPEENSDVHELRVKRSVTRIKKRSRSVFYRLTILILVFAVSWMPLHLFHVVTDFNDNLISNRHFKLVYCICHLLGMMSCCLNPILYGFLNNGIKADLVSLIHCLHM

[25] = Drug level in Sprague-Dawley rat cerebral spinal fluid at 40 mg/kg, po after 2 hrs; assay type: ADME, organism-based; parameters: dose 40 mg/kg, route oral; details: cerebrospinal fluid, read-out: Drug uptake
In short: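 Rats dosed 40 mg/kg po were anesthetized with metofane at 2 h post-dose (n = 2). CSF drawn from the cisterna magna with a 26-gauge needle.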

Rattus norvegicus [26] = assay: Antiobesity activity in overnight fasted Sprague-Dawley rat assessed as decrease in food intake at 40 mg/kg, po followed by food re-feeding after 2 hrs post compound dose measured upto 2 hrs post re-feeding relative to control; assay type: functional; parameters: scale not given: the % may be the effect or the level left; in short: as §2

Compound: COc1ccc(CCNCCNc2cc(C)nc3c(-c4c(C)cc(C)cc4C)c(C)nn23)cc1
pKi [5]: 7.54

Compound: COc1cc(Cl)c(-c2c(C)nn3c(NCCNCCF)cc(C)nc23)c(Cl)c1
Knockout-to-FVB ratio of unbound brain/plasma ratio [7]: 4
pKi [5]: 7.66

Compound: CCN(CCN)c1nc(C)nc2c1c1ccccc1n2-c1c(C)cc(C)cc1C
Ratio [8]: 29
pKi [9]: 5.35

Compound: Cc1cc(NCCNC2CCCC2)n2nc(C)c(-c3c(Cl)cccc3Cl)c2n1
pKi [5]: 7.42

Further compounds by rising pKi [5], results first:

pKi [5]: 7.68
Compound: Cc1cc(C)c(-c2c(C)nn3c(NCCNC4CCCC4)cc(C)nc23)c(C)c1

fraction unbound [2]: 0.011
pIC50 [3]: 6.68
clearance [4]: 25 mL/min/kg
pKi [5]: 8.10
CL (Rattus norvegicus [6]): 2273 mL/min/kg
Compound: CCCOc1cc(Cl)c(-c2c(C)nn3c(NCCNC4CCOCC4)cc(C)nc23)c(Cl)c1
inhibition in vivo at 3 mg/kg (Rattus norvegicus [1]): 0%

inhibition [11]: < 50%
pIC50 [12]: < 5.00
fraction unbound [2]: 0.059
Knockout-to-FVB ratio of unbound brain/plasma ratio [7]: 9
pIC50 [3]: 8.15
BPR [14]: 0.1
clearance [4]: 45 mL/min/kg
half-life [15]: 1.2 h
pKi [16]: 8.46
bioavailability [17]: 13%
BPR [21]: 0.13
Cp (Plasma): 95 nM
pKi [5]: 9.00
CL (Rattus norvegicus [6]): 763 mL/min/kg
concentration at 2 h [23]: 17 nM
pIC50 [24]: < 5.00
concentration at 2 h [25]: 26 nM
Compound: COc1cc(Cl)c(-c2c(C)nn3c(NCCNC4CCOCC4)cc(C)nc23)c(Cl)c1
Activity (Rattus norvegicus [10]): inactive
inhibition in vivo at 3 mg/kg (Rattus norvegicus [1]): 92%
Activity (Rattus norvegicus [13]): Non-toxic
Activity (Rattus norvegicus [18]): Active
Activity (Rattus norvegicus [19]): Non-toxic
Activity (Rattus norvegicus [20]): Active
Activity (Rattus norvegicus [22]): 12%
Activity (Rattus norvegicus [26]): 12%
